Measurements reported in paper PMC10731006 (Heliyon, 2023).
Converted amounts (≈) assume the structure as drawn. Where two headings read alike, the source gives them in different places.

Assays:
[1] = test system: non-small cell lung cancer (A549) cells; assay: MTT cytotoxicity assay, A549; format: cell-based, human; conditions: for SI A549 (selectivity index): IC50 in HDF / IC50 in A549, 96 h; for IC50: read-out: IC50 A549
In short: (§1)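 Cells were grown in RPMI 1640 with 10% FCS, 2 mM L-glutamine and 1% penicillin-streptomycin at 37 °C under 5% CO2. They were seeded at 1 × 10^4 cells/ml, left overnight to adhere, and exposed 96 h to test compound diluted in medium (six final levels, 1–600), with DMSO-matched and cisplatin controls. MTT at 5 mg/ml was added for 4 h, formazan dissolved in DMSO, and A540 read, in triplicate. IC50 was fitted from the data. SI = IC50 in HDF / IC50 in this line.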

[2] = test system: human dermal fibroblast (HDF, human dermal cell line); assay: MTT cytotoxicity assay, normal cells; format: cell-based; conditions: read-out: IC50 HDF
In short: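 Human dermal fibroblasts were maintained in DMEM with 10% FCS, 2 mM L-glutamine and 1% penicillin-streptomycin (37 °C, 5% CO2). They were seeded at 1 × 10^4 cells/ml, allowed to adhere overnight, then treated 96 h with serially diluted test compound (six final levels, 1–600) beside DMSO-matched vehicle and cisplatin controls. Then MTT 5 mg/ml was added for 4 h, formazan taken up in DMSO, and absorbance read at 540 nm, in triplicate. IC50 was fitted.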

[3] = test system: glioblastoma (U-87 MG) cells; assay: MTT cytotoxicity assay, U-87 MG; format: cell-based, human; conditions: for SI U87 (selectivity index): IC50 in HDF / IC50 in U87, 96 h; for IC50: read-out: IC50 U87
In short: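 U-87 MG cells were cultured in DMEM with 10% FCS, 2 mM L-glutamine and 1% penicillin-streptomycin at 37 °C, 5% CO2. Seeding was 1 × 10^4 cells/ml; after overnight adherence, test compound diluted in medium (six final levels, 1–600) was applied for 96 h alongside DMSO-matched and cisplatin controls. Read-out: MTT 5 mg/ml for 4 h, DMSO solubilisation, A540, in triplicate, IC50 fitted. SI = IC50 in HDF / IC50 in U87.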

[4] = test system: HDF, U87, MCF-7 and A549 cells; assay: Morphological analysis; format: cell-based, human; conditions: 96 h, treatment at the respective IC50 for each cell line
In short: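 HDF, U87, MCF-7 and A549 cells were seeded at 1 × 10^4 cells/ml in flat-bottom plates and adhered overnight. They were then treated 96 h with test compound serially diluted in medium (final 1–600 μM/ml). Controls were untreated and DMSO-matched wells, plus cisplatin at 1–100 μM/mL. Cells were fixed in ice-cold methanol for 30 min at 4 °C, stained with hematoxylin, and viewed by inverted light microscopy.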

[5] = test system: breast cancer (MCF7) cells; assay: MTT cytotoxicity assay, MCF7; format: cell-based, human; conditions: for SI MCF-7 (selectivity index): IC50 in HDF / IC50 in MCF-7, 96 h; for IC50: read-out: IC50 MCF-7
In short: as §1

[6] = test system: Gram-positive and Gram-negative bacterial test strains; assay: Antibacterial activity, whole panel of test strains; format: cell-based; conditions: agar diffusion
In short: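 Disc diffusion followed CLSI (2012). Test compound at 10, 50 and 100 μg/disc was loaded on 6-mm blank filter discs laid on Mueller Hinton agar seeded at 10^6 cells/ml. Strains were S. aureus ATCC 10145, B. cereus ATCC 11778, B. subtilis ATCC 6633, P. aeruginosa ATCC 13048 and E. coli ATCC 25922. Inhibition zones were recorded.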

[7] = test system: cancer cell lines (U87, MCF-7 and A549) compared to normal cells (HDF); assay: MTT cytotoxicity, cancer cell lines compared to normal cells; format: cell-based, human; conditions: 96 h treatment
In short: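 A549 and MCF7 grown in RPMI 1640, HDF and U87 in DMEM, each with 10% FCS, 2 mM L-glutamine, 1% pen-strep, 37 °C, 5% CO2. Cells at 1 × 10^4 cells/ml were adhered overnight, then exposed 96 h to test compound (final 1–600 […] in medium). Controls were blank, untreated, DMSO-matched and cisplatin (1–100 μM/mL). MTT 5 mg/ml for 4 h; DMSO-solubilised formazan read at 540 nm, triplicate. IC50 from curve fitting; selectivity index = HDF IC50 / cancer-line IC50.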

[8] = test system: Escherichia coli (ATCC 25922); assay: Micro-broth dilution assay; format: cell-based; conditions: ATCC25922, read-out: MIC EC
[9] = test system: Staphylococcus aureus (ATCC 10145); assay: Agar diffusion test, S. aureus; format: cell-based; conditions: ATCC10145, read-out: Zone of inhibition SA
[10] = ABTS radical scavenging assay
[11] = test system: Bacillus cereus (ATCC 11778); assay: Agar diffusion test, B. cereus; format: cell-based; conditions: ATCC11778, read-out: Zone of inhibition BC
[12] = test system: Pseudomonas aeruginosa (ATCC 13048); assay: Micro-broth dilution assay; format: cell-based; conditions: ATCC13048, read-out: MIC PA
[13] = test system: Bacillus cereus (ATCC 11778); assay: Micro-broth dilution assay; format: cell-based; conditions: ATCC11778, read-out: MIC BC
B. subtilis (ATCC 6633) = assay: Micro-broth dilution assay; format: cell-based; conditions: Bacillus subtilis, ATCC6633, read-out: MIC BS
[14] = test system: Staphylococcus aureus (ATCC 10145); assay: Micro-broth dilution assay; format: cell-based; conditions: ATCC10145, read-out: MIC SA
[15] = test system: Escherichia coli (ATCC 25922); assay: Agar diffusion test, E. coli; format: cell-based; conditions: ATCC25922, read-out: Zone of inhibition EC
[16] = test system: Pseudomonas aeruginosa (ATCC 13048); assay: Agar diffusion test, P. aeruginosa; format: cell-based; conditions: ATCC13048, read-out: Zone of inhibition PA
[17] = DPPH radical scavenging assay

| MIC [8] [µg/mL] | IC50 ± SD, ABTS [10] [µg/mL] | SMILES | SI A549 (selectivity index) [1] | SI U87 (selectivity index) [3] | SI MCF-7 (selectivity index) [5] | inhibition zones, range over susceptible strains [6] | cytotoxic / anti-proliferative activity in words [7] | IC50 ([1]; Homo sapiens, A549, 96 h) [µM] | IC50 ([2]; Homo sapiens, Fibroblast, 96 h) [µM] | IC50 ([3]; Homo sapiens, U-87 MG, 96 h) [µM] | zone of inhibition at 100 µg/disc [9] [mm] | zone of inhibition at 300 µg/disc [9] [mm] | zone of inhibition at 500 µg/disc [9] [mm] | % inhibition ±SD, ABTS ([10]; 5 μg/ml) [%] | % inhibition ±SD, ABTS ([10]; 10 μg/ml) [%] | % inhibition ±SD, ABTS ([10]; 25 μg/ml) [%] | % inhibition ±SD, ABTS ([10]; 50 μg/ml) [%] | % inhibition ±SD, ABTS ([10]; 100 μg/ml) [%] | zone of inhibition at 100 µg/disc [11] [mm] | zone of inhibition at 300 µg/disc [11] [mm] | also measured |
| --- | --- | --- | --- | --- | --- | --- | --- | --- | --- | --- | --- | --- | --- | --- | --- | --- | --- | --- | --- | --- | --- |
|  |  | N.N.[Cl][Pt][Cl] [Cisplatin, reference compound] | 1.3 | 1.5 | 1.5 |  |  |  |  |  |  |  |  |  |  |  |  |  |  |  | IC50 ([1]; MTT, 96 h treatment): 30.4 ± 5.2 µM; IC50 ([2]; MTT, 96 h treatment): 40.9 ± 5.4 µM; IC50 ([3]; MTT, 96 h treatment): 28.3 ± 5.3 µM; morphological changes of treated cancer cells [4]: became rounded and separated from each other, shrank, and underwent nuclear condensation; IC50 ([5]; MTT, 96 h treatment): 26.9 ± 4.7 µM |
| > 500 | 35.1 ± 2.0 (≈ 62.1 µM) | COC(=O)c1cn(C2CC2)c2cc(N3CCN(C(=O)c4c(C)nnn4-c4ccc(Cl)cc4)CC3)c(F)cc2c1=O [Compound 6c, methyl 7-(4-(1-(4-chlorophenyl)-4-methyl-1H-1,2,3-triazole-5-carbonyl)piperazin-1-yl)-1-cyclopropyl-6-fluoro-4-oxo-1,4-dihydroquinoline-3-carboxylate] | 1.2 | 23.9 | 4.8 | 13 to 16 mm | significant cytotoxic activity against only U-87 and MCF-7 cancer cell lines | 239 ± 7.9 | 294 ± 11.4 | 12.3 ± 5.5 | 10.6 ± 1.2 | 12.3 ± 0.6 | 13.3 ± 0.3 | 14.8 ± 0.6 | 33.3 ± 0.8 | 42.7 ± 0.4 | 59.8 ± 0.3 | 65.7 ± 0.1 | 12.7 ± 0.6 | 13.7 ± 1.1 | zone of inhibition at 500 µg/disc [11]: 15.3 ± 0.7 mm; IC50 ([5]; Homo sapiens, MCF7, 96 h): 61.6 ± 11.1 µM; MIC [12]: 500 µg/mL (≈ 885 µM); MIC [13]: 500 µg/mL (≈ 885 µM); MIC (B. subtilis (ATCC 6633)): > 500 µg/mL; MIC [14]: > 500 µg/mL; zone of inhibition at 100 µg/disc [15]: 11.3 ± 0.7 mm; zone of inhibition at 300 µg/disc [15]: 13.6 ± 1.2 mm; zone of inhibition at 500 µg/disc [15]: 14.6 ± 0.3 mm; zone of inhibition at 100 µg/disc [16]: 12.3 ± 0.6 mm; zone of inhibition at 300 µg/disc [16]: 14.6 ± 0.6 mm; zone of inhibition at 500 µg/disc [16]: 16.3 ± 0.6 mm; IC50 ± SD, DPPH [17]: 43.1 ± 1.8 µg/mL (≈ 76.3 µM); % inhibition ±SD, DPPH ([17]; 10 μg/ml): 24.6 ± 1.8%; % inhibition ±SD, DPPH ([17]; 25 μg/ml): 31.7 ± 0.3%; % inhibition ±SD, DPPH ([17]; 50 μg/ml): 52.2 ± 0.2%; % inhibition ±SD, DPPH ([17]; 100 μg/ml): 71.4 ± 0.7% |
| > 500 | 31.7 ± 1.9 (≈ 53 µM) | COC(=O)c1cn(C2CC2)c2cc(N3CCN(C(=O)c4c(C)nnn4-c4ccc(C(F)(F)F)cc4)CC3)c(F)cc2c1=O [Compound 6d, methyl 7-(4-(1-(4-trifluoromethylphenyl)-4-methyl-1H-1,2,3-triazole-5-carbonyl)piperazin-1-yl)-1-cyclopropyl-6-fluoro-4-oxo-1,4-dihydroquinoline-3-carboxylate] | 1.4 | 111.4 | 3.4 | 12–14 mm | significant cytotoxic activity against only U-87 and MCF-7 cancer cell lines | 308 ± 12.1 | 425 ± 18.5 | 3.82 ± 2.9 | 10.3 ± 0.6 | 12.3 ± 0.6 | 14.6 ± 1.2 | 21.1 ± 1.0 | 33.7 ± 0.7 | 42.8 ± 0.3 | 61.6 ± 0.6 | 66.5 ± 0.6 | 9.6 ± 1.2 | 11 | zone of inhibition at 500 µg/disc [11]: 13.3 ± 0.6 mm; IC50 ([5]; Homo sapiens, MCF7, 96 h): 124 ± 10.6 µM; MIC [12]: 500 µg/mL (≈ 835 µM); MIC [13]: > 500 µg/mL; MIC (B. subtilis (ATCC 6633)): > 500 µg/mL; MIC [14]: 500 µg/mL (≈ 835 µM); zone of inhibition at 100 µg/disc [15]: 8.3 ± 1.5 mm; zone of inhibition at 300 µg/disc [15]: 10.3 ± 0.7 mm; zone of inhibition at 500 µg/disc [15]: 12.6 ± 0.7 mm; zone of inhibition at 100 µg/disc [16]: 11.7 ± 0.6 mm; zone of inhibition at 300 µg/disc [16]: 13 ± 0.3 mm; zone of inhibition at 500 µg/disc [16]: 13.3 ± 0.6 mm; IC50 ± SD, DPPH [17]: 58.8 ± 1.7 µg/mL (≈ 98.2 µM); % inhibition ±SD, DPPH ([17]; 5 μg/ml): 13.8 ± 0.2%; % inhibition ±SD, DPPH ([17]; 10 μg/ml): 26.0 ± 0.9%; % inhibition ±SD, DPPH ([17]; 25 μg/ml): 42.1 ± 0.6%; % inhibition ±SD, DPPH ([17]; 50 μg/ml): 46.2 ± 0.3%; % inhibition ±SD, DPPH ([17]; 100 μg/ml): 68.7 ± 0.1% |
